Results from PMC3572763 (Molecular pharmaceutics, 2013).
Read-outs that look alike come from different tables or passages of the source.

How the values were obtained:
[1] = Chemical stability in pH buffers; format: physicochemical; details: for T1/2 −pH 6.0: pH 6.0 buffer; for T1/2 −pH 6.0 / T1/2 pH 7.4: value given in h; for T1/2 pH 7.4: pH 7.4 buffer
[2] = literature; cited from earlier work
[3] = from literature, cited from earlier work
[4] = system: H1N1 NWS/33 strain of influenza; details: cited from earlier work
[5] = molecular target: T1, PEPT1 (Homo sapiens, UniProt P46059); experiment: [3H]Gly-Sar uptake inhibition in Caco-2 cells; format: cell-based
T1 sequence (P46059 1-708): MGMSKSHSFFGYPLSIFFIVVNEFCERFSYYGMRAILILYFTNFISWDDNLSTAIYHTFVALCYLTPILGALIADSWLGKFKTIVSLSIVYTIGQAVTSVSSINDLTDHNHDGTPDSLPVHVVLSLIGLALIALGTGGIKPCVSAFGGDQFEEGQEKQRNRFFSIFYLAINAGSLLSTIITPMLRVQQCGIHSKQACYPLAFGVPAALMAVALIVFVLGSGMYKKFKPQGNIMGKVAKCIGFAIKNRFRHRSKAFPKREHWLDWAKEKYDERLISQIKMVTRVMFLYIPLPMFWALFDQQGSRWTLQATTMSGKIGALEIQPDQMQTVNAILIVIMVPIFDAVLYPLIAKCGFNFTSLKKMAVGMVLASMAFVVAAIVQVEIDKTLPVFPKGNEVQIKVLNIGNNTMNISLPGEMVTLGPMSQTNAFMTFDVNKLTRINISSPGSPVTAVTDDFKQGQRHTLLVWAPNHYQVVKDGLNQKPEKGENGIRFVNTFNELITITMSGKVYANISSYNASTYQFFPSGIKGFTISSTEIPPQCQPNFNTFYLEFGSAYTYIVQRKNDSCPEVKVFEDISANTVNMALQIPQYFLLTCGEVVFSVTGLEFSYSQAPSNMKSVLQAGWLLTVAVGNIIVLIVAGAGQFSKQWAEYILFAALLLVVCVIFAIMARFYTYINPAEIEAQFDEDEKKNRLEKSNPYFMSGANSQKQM
How it was run: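 Caco-2 cells seeded at 5.0 × 10^4/well and grown 10 days. Washed and preincubated 15 min in pH 6.0 MES uptake buffer, then exposed 30 min at 37°C to 10 μM Gly-Sar (~1% [3H]) plus test compound 0.05–5 mM. Cells washed with ice-cold PBS, lysed in MeOH/water 1:1, counted by scintillation; IC50 by nonlinear fit; mean ± SEM, n = 3.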

[6] = cited from earlier work
[7] = molecular target: T1, PEPT1; experiment: Direct uptake in PEPT1 over-expressing HeLa cells; format: cell-based; details: 1 mM
[8] = system: human lysosomal neuraminidase; details: cited from earlier work
[9] = mice; for AUC24hr / Cmax / Tmax hrs: GOCarb measured in plasma; for oral bioavailability: 10 mg/kg oral gavage relative to 1 mg/kg IV
[10] = system: rat jejunum; experiment: Single-pass intestinal; format: in vivo; details: rat jejunal perfusion
[11] = system: Caco-2 monolayers; experiment: Caco-2 cell monolayers permeability; format: in vitro ADME, human; details: A to B
[12] = system: Type B strains; details: tissue culture; cited from earlier work
[13] = system: Type A strains; details: tissue culture; cited from earlier work

## CCOC(=O)C1=C[C@@H](OC(CC)CC)[C@H](NC(C)=O)[C@@H](NC(=N)N)C1 [GOC ethyl ester]
[1]
  T1/2 −pH 6.0: >20h
  T1/2 pH 7.4: >20h

## CC(C)[C@H](N)C(=O)OCCOCn1cnc2c(=O)[nH]c(N)nc21 [Valacyclovir]
[2]
  bioavailability in humans: up to 80%
[3]; pH 6.0
  T1/2 −pH 6.0: ND^b 69.7 h^c
[3]; pH 7.4
  T1/2 pH 7.4: ND^b >8 h^c

## CCC(CC)O[C@@H]1C=C(C(=O)O)C[C@H](NC(=N)N)[C@H]1NC(C)=O [GOCarb, 4-Guanidine oseltamivir carboxylate]
[4]; H1N1 NWS/33 strain of influenza
  IC50: 0.9 nM
[4]; versus the A/NWS/33 virus, dashed line in Figure 8
  approximate EC50: ~5 ng/mL
[5]
  competition with [3H]Gly-Sar: little competition
[6]; in rats
  intestinal permeability: < 5%
[6]; species not stated in abstract
  oral bioavailability: 4%
[7]
  uptake into transfected or non-transfected cells: virtually no uptake
[8]
  fold more potent in inhibiting human lysosomal neuraminidase as compared to OC: ~ 10 fold
[9]; 1 mg/kg IV
  AUC24hr: 487 ± 206 ng·h/mL
[9]; 10 mg/kg po-fasted
  AUC24hr: 278 ± 52 ng·h/mL
  Cmax: 50.9 ± 35.8 ng/mL
  Tmax hrs: 1.3 ± 0.6 h
[9]; 10 mg/kg po-fed
  AUC24hr: 291 ± 87 ng·h/mL
  Cmax: 65.4 ± 26.8 ng/mL
  Tmax hrs: 3.0 ± 1.2 h
[9]; fasted
  oral bioavailability: approximately 5%
[9]; fed
  oral bioavailability: approximately 5%
[10]
  jejunal permeability: very low permeability
[10]; listed as parent drug
  jejunal permeability: essentially zero permeability
[11]
  permeability across Caco-2 monolayers: negligible permeability
[1]; all pHs, up to 20 hours
  hydrolysis in buffers: limited hydrolysis
[1]
  T1/2 −pH 6.0: >20h
  T1/2 pH 7.4: >20h
[12]
  fold more potent than OC: ~13 fold
[13]
  fold more potent than OC: approximately 100 fold
